Experimental data: paper PMC12591375 (British journal of pharmacology, 2022)
Like-named read-outs stand apart in the source and are kept apart here. Marks after values point to notes of the source that are not given here.

Tests used:
CB2 D356A/D359A [1] = target: T1, CB2 D356A/D359A (Homo sapiens, UniProt P34972, D356A/D359A/Q63R); test: G protein dissociation BRET assay, CB2 D356A/D359A; type: cell-based
CB2 D351A/D354A [2] = target: T2, CB2 D351A/D354A (Homo sapiens, UniProt P34972, D351A/D354A/Q63R); test: β-arrestin 2 translocation BRET assay, CB2 D351A/D354A mutant; type: cell-based; settings: for Span, β-arrestin 2 translocation, CB2 D351A/D354A: HEK 293 cells
CB2 [3] = target: T3, CB2 (Homo sapiens, UniProt P34972, Q63R); test: β-arrestin 1 translocation real-time BRET assay; type: cell-based; settings: HEK 293 cells
CB2 D351A/D354A [4] = target: T2, CB2 D351A/D354A; test: G protein dissociation BRET assay, CB2 D351A/D354A; type: cell-based
Wild-type CB2 = Wild-type CB2 (Homo sapiens, UniProt P34972, Q63R); test: G protein dissociation BRET assay, wild-type CB2; type: cell-based
CB2 D356A/D359A [5] = target: T1, CB2 D356A/D359A; test: β-arrestin 2 translocation BRET assay, CB2 D356A/D359A mutant; type: cell-based; settings: for Span, β-arrestin 2 translocation, CB2 D356A/D359A: HEK 293 cells
CB2 [6] = target: T3, CB2; test: β-arrestin 2 translocation real-time BRET assay, wild-type CB2; type: cell-based; settings: for Span, β-arrestin 2 translocation to CB2 / Span, β-arrestin 2 translocation, wild-type CB2: HEK 293 cells
[7] = target: T4, CB2 D351A/D354A/D356A/D359A (Homo sapiens, UniProt P34972, D351A/D354A/D356A/D359A/Q63R); test: β-arrestin 2 translocation BRET assay, CB2 D351A/D354A/D356A/D359A mutant; type: cell-based; settings: for Span, β-arrestin 2 translocation, CB2 D351A/D354A/D356A/D359A: HEK 293 cells
[8] = target: T4, CB2 D351A/D354A/D356A/D359A; test: G protein dissociation BRET assay, CB2 D351A/D354A/D356A/D359A; type: cell-based; settings: HEK 293 cells
endogenous GRK2/3 = type: cell-based, human; settings: 30-μM compound 101, 30 min
Summary of the method: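 HEK 293 cells PEI-transfected with mem-Citrine-SH3, Rluc8-β-arrestin 2, HA-hCB2 and empty vector, then replated on PDL. Equilibrated ~30 min in phenol red-free DMEM with 1 mg/mL fatty acid-free BSA and 10 mM HEPES, then given 30 µM test compound or vehicle for 30 min.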

T4 sequence (P34972 whole entry Q63R/D351A/D354A/D356A/D359A): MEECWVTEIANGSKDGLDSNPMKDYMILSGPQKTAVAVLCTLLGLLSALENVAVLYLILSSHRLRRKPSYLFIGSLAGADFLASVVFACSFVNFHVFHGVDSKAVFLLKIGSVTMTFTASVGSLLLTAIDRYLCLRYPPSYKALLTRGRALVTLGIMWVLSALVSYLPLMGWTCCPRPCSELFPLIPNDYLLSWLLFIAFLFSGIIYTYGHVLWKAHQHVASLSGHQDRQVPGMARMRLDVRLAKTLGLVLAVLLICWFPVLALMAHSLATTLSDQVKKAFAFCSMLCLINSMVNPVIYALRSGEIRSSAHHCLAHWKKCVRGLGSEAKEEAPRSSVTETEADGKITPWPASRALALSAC
T1 sequence (P34972 whole entry Q63R/D356A/D359A): as the sequence (P34972 whole entry Q63R/D351A/D354A/D356A/D359A) above, with A351D, A354D counted along it
T3 sequence (P34972 whole entry Q63R): as the sequence (P34972 whole entry Q63R/D351A/D354A/D356A/D359A) above, with A351D, A354D, A356D, A359D counted along it
Sequence of Wild-type CB2 (P34972 whole entry Q63R): as the sequence (P34972 whole entry Q63R/D351A/D354A/D356A/D359A) above, with A351D, A354D, A356D, A359D counted along it
T2 sequence (P34972 whole entry Q63R/D351A/D354A): as the sequence (P34972 whole entry Q63R/D351A/D354A/D356A/D359A) above, with A356D, A359D counted along it

CCCCCCC(C)(C)c1ccc([C@@H]2C[C@H](O)CC[C@H]2CCCO)c(O)c1 [CP55940]
attenuation of G protein dissociation by addition of β-arrestin 2 (CB2 D356A/D359A [1]; 1-μM CP55940): over 50%
G protein dissociation at 1 μM CP55940 (CB2 D356A/D359A [1]; HEK 293 cells, + β-arrestin 2): −91.91 (4.94) ΔBRET.s
G protein dissociation at 1 μM CP55940, % mock (CB2 D356A/D359A [1]; HEK 293 cells, + β-arrestin 2): 49.37 (2.63) % mock
Span, G protein dissociation (CB2 D356A/D359A [1]; HEK 293 cells, mock): −186.32 (4.70) ^* ΔBRET.s
Span, β-arrestin 2 translocation, CB2 D351A/D354A (CB2 D351A/D354A [2]; coexpression of GRK2): 147.34 (2.60) ^* ΔBRET.s
Span, β-arrestin 2 translocation, CB2 D351A/D354A (CB2 D351A/D354A [2]; coexpression of GRK3): 147.06 (10.88) ΔBRET.s
Span, β-arrestin 2 translocation, CB2 D351A/D354A (CB2 D351A/D354A [2]; mock): 132.61 (6.99)^◊ ΔBRET.s
reduction in efficacy of β-arrestin 2 translocation versus wild-type CB2 (CB2 D351A/D354A [2]; mock): 41%
Span, β-arrestin 1 translocation to CB2 (CB2 [3]; coexpression of GRK1): 86.32 (2.74) ^* ΔBRET.s
Span, β-arrestin 1 translocation to CB2 (CB2 [3]; coexpression of GRK2): 79.90 (3.34) ^* ΔBRET.s
Span, β-arrestin 1 translocation to CB2 (CB2 [3]; coexpression of GRK3): 79.51 (2.33) ^* ΔBRET.s
Span, β-arrestin 1 translocation to CB2 (CB2 [3]; coexpression of GRK4): 64.47 (1.90) ΔBRET.s
Span, β-arrestin 1 translocation to CB2 (CB2 [3]; coexpression of GRK5): 70.53 (2.52) ΔBRET.s
Span, β-arrestin 1 translocation to CB2 (CB2 [3]; coexpression of GRK6): 66.73 (3.12) ΔBRET.s
Span, β-arrestin 1 translocation to CB2 (CB2 [3]; mock (no GRK)): 63.07 (4.10) ΔBRET.s
attenuation of G protein dissociation by addition of β-arrestin 2 (CB2 D351A/D354A [4]; 1-μM CP55940): over 50%
G protein dissociation at 1 μM CP55940 (CB2 D351A/D354A [4]; HEK 293 cells, + β-arrestin 2): −97.62 (4.27) ΔBRET.s
G protein dissociation at 1 μM CP55940, % mock (CB2 D351A/D354A [4]; HEK 293 cells, + β-arrestin 2): 47.86 (1.69) % mock
Span, G protein dissociation (CB2 D351A/D354A [4]; HEK 293 cells, mock): −204.02 (5.54) ΔBRET.s
attenuation of G protein dissociation by addition of β-arrestin 2 (Wild-type CB2; 1-μM CP55940): over 50%
G protein dissociation at 1 μM CP55940 (Wild-type CB2; HEK 293 cells, + GRK3): −226.64 (5.63) ΔBRET.s
G protein dissociation at 1 μM CP55940 (Wild-type CB2; HEK 293 cells, + β-arrestin 2): −97.47 (3.67) ΔBRET.s
G protein dissociation at 1 μM CP55940, % mock (Wild-type CB2; HEK 293 cells, + β-arrestin 2): 45.28 (2.15) % mock
G protein dissociation at 1 μM CP55940 (Wild-type CB2; HEK 293 cells, + β-arrestin 2 + GRK3): −91.65 (4.04) ΔBRET.s
Span, G protein dissociation (Wild-type CB2; HEK 293 cells, mock): −216.50 (8.58) ΔBRET.s
Span, β-arrestin 2 translocation, CB2 D356A/D359A (CB2 D356A/D359A [5]; coexpression of GRK2): 161.84 (5.06) ΔBRET.s
Span, β-arrestin 2 translocation, CB2 D356A/D359A (CB2 D356A/D359A [5]; coexpression of GRK3): 188.04 (8.90) ΔBRET.s
Span, β-arrestin 2 translocation, CB2 D356A/D359A (CB2 D356A/D359A [5]; mock): 170.18 (6.70)^◊ ΔBRET.s
reduction in efficacy of β-arrestin 2 translocation versus wild-type CB2 (CB2 D356A/D359A [5]; mock): 24%
Span, β-arrestin 2 translocation to CB2 (CB2 [6]; coexpression of GRK1, Table 2): 183.2 (11.32) ΔBRET.s
Span, β-arrestin 2 translocation to CB2 (CB2 [6]; coexpression of GRK2, Table 2): 164.3 (16.29) ^* ΔBRET.s
Span, β-arrestin 2 translocation, wild-type CB2 (CB2 [6]; coexpression of GRK2, Table 3 (mutant experiments)): 174.54 (11.90) ^* ΔBRET.s
Span, β-arrestin 2 translocation to CB2 (CB2 [6]; coexpression of GRK3, Table 2): 155.0 (9.91) ^* ΔBRET.s
Span, β-arrestin 2 translocation, wild-type CB2 (CB2 [6]; coexpression of GRK3, Table 3 (mutant experiments)): 210.00 (2.53) ^* ΔBRET.s
Span, β-arrestin 2 translocation to CB2 (CB2 [6]; coexpression of GRK4, Table 2): 176.9 (8.00) ΔBRET.s
Span, β-arrestin 2 translocation to CB2 (CB2 [6]; coexpression of GRK5, Table 2): 156.0 (6.71) ^* ΔBRET.s
Span, β-arrestin 2 translocation to CB2 (CB2 [6]; coexpression of GRK6, Table 2): 160.6 (8.71) ΔBRET.s
Span, β-arrestin 2 translocation to CB2 (CB2 [6]; mock (no GRK), Table 2): 190.2 (12.38) ΔBRET.s
Span, β-arrestin 2 translocation, wild-type CB2 (CB2 [6]; mock, Table 3 (mutant experiments)): 222.91 (6.17) ΔBRET.s
lowering of efficacy of β-arrestin 2 translocation by GRK coexpression (CB2 [6]; coexpression of GRK2, GRK3 and GRK5 versus mock): 10–20%
Span, β-arrestin 2 translocation, CB2 D351A/D354A/D356A/D359A ([7]; coexpression of GRK2): 194.18 (13.37) ^* ΔBRET.s
Span, β-arrestin 2 translocation, CB2 D351A/D354A/D356A/D359A ([7]; coexpression of GRK3): 180.16 (13.23) ^* ΔBRET.s
Span, β-arrestin 2 translocation, CB2 D351A/D354A/D356A/D359A ([7]; mock): 142.57 (8.39)^◊ ΔBRET.s
increase of β-arrestin 2 translocation response versus mock ([7]; coexpression of GRK2): 36%
increase of β-arrestin 2 translocation response versus mock ([7]; coexpression of GRK3): 26%
reduction of β-arrestin 2 translocation response versus wild-type CB2 ([7]; mock): 36%
G protein dissociation at 1 μM CP55940 ([8]; + GRK3): −267.49 (4.62)^ⱡ ΔBRET.s
G protein dissociation at 1 μM CP55940 ([8]; + β-arrestin 2): −165.31 (10.19)^◊ ΔBRET.s
G protein dissociation at 1 μM CP55940, % mock ([8]; + β-arrestin 2): 67.29 (4.02)^◊ % mock
G protein dissociation at 1 μM CP55940 ([8]; + β-arrestin 2 + GRK3): −155.77 (3.82)^◊ ΔBRET.s
Span, G protein dissociation ([8]; mock): −246.10 (6.75) ^* ΔBRET.s

Cn1c(CNc2cccc(C(=O)NCc3ccccc3C(F)(F)F)c2)nnc1-c1ccncc1 [compound 101]
reduction of β-arrestin 2 translocation to CB2 (endogenous GRK2/3; stimulation with 1-μM AMB-FUBINACA): approximately 15%
reduction of β-arrestin 2 translocation to CB2 (endogenous GRK2/3; stimulation with 10-μM CP55940): approximately 15%
reduction of β-arrestin 2 translocation to CB2 (endogenous GRK2/3; stimulation with […] 2-AG): approximately 15%
